The values that follow come from ChEMBL document CHEMBL3421606, “Organoselenocyanates and symmetrical diselenides redox modulators: Design, synthesis and biological evaluation” (Eur J Med Chem, 2015).

A short description of series [1]: Antioxidant activity assessed as glutathione peroxidase like activity after 3 mins by spectrophotometry. The conditions noted are these: 0.05 h. The series is classed as physicochemical. The gist of the method:
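NADPH-glutathione reductase coupled assay in 50 mM phosphate buffer with 0.1% Triton X-100, plus glutathione, glutathione reductase and NADPH. Compound at 41 µM; reaction started with 0.8 mM H2O2. A340 recorded over 3 min to give ΔA/min, background-corrected for H2O2+GSH and for compound colour. Ebselen 41 µM as reference.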

Series [2] in a line: Antioxidant activity assessed as DPPH free radical scavenging activity after 30 mins by spectrophotometry. The conditions noted are these: 0.5 h. Type of series: physicochemical. The gist of the method:
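Compounds in methanol at 1 mg/ml. 200 µL added to 0.4 ml of 0.1 mM DPPH in methanol. Kept 30 min in the dark, then absorbance read at 517 nm against a blank (methanol, no DPPH). Scavenging % = (A blank − A sample)/A blank x 100. Ascorbic acid and ebselen served as reference antioxidants.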

The test system of series [3] is Staphylococcus aureus. Briefly: Antimicrobial activity against Staphylococcus aureus assessed as diameter of inhibition zone after 2 days by agar diffusion assay. Type of series: functional. The gist of the method: (§1)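 Agar well/disc diffusion. 100 µL of suspension, 1x10^8 CFU/mL bacteria on nutrient agar or 1x10^4 spores/mL C. albicans on potato dextrose agar. 6 mm paper discs soaked with 20 µl of 1 mg/ml compound (20 µg per disc), incubated at 30°C. Inhibition zone diameter (mm) read after 1 and 2 days. Ampicillin (bacteria) and clotrimazole (fungus) controls at the same concentration.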

The next series concerns HepG2. Briefly: Cytotoxicity against human HepG2 cells after 48 hrs by MTT assay. Type of series: functional, cell-based. The method in brief: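 HepG2 grown in DMEM with 10% calf serum at 37 °C. Seeded at 50,000 cells/mL, grown 2 days, then serial compound dilutions added for 48 h at 37 °C, 10% CO2. MTT at 0.5 mg/mL final for 2 h; formazan dissolved in DMSO and read at 590 nm. IC50 = concentration giving 50% of untreated-control absorbance, from dose-response curves, mean of two parallel experiments. 5-FU as reference.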
A general note: Formazan colour is commonly taken as a measure of viable cells.

Series [4] concerns Staphylococcus aureus. Briefly: Antimicrobial activity against Staphylococcus aureus assessed as diameter of inhibition zone after 2 days by agar diffusion assay relative to ampicillin. The series is classed as functional. On the set-up: concentration or dose not given beside the values. The gist of the method: (§2)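 Agar diffusion with 6 mm discs carrying 20 µL of 1 mg/ml compound on nutrient agar seeded with 1x10^8 CFU/mL bacteria, incubated at 30°C. Ampicillin run the same way at the same concentration. % activity index = inhibition zone of compound / inhibition zone of ampicillin x 100.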
Background: Agar diffusion results depend on both activity and mobility in agar.

Another series relates to Candida albicans. The series is described as follows: Antimicrobial activity against Candida albicans assessed as diameter of inhibition zone after 1 day by agar diffusion assay. The series is classed as functional. The gist of the method: as §1
Series [5] in a line: Antioxidant activity assessed as bleomycin-Fe2+-induced DNA degradation after 1 hr by spectrophotometry. Type of series: physicochemical. The gist of the method: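 Mix of calf thymus DNA 0.5 mg/ml, bleomycin sulfate 0.05 mg/ml, MgCl2 5 mM, FeCl3 and test compound 2 mM, held 1 h at 37 °C. Stopped with EDTA, then 1% TBA and 25% HCl added, heated 80 °C 30 min. Cooled and centrifuged; TBA-reactive substances read at 532 nm as MDA equivalents. Ascorbic acid as reference. Means of 3 replicates.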

Series [6] has as its system Escherichia coli. The series is described as follows: Antimicrobial activity against Escherichia coli assessed as diameter of inhibition zone after 2 days by agar diffusion assay. Type of series: functional. The gist of the method: as §1
Series [7] concerns Escherichia coli. Briefly: Antimicrobial activity against Escherichia coli assessed as diameter of inhibition zone after 2 days by agar diffusion assay relative to ampicillin. Type of series: functional. The gist of the method: as §2
The mark [8] stands for this setting: Homo sapiens, HepG2, 48 h, read-out: IC50.

On to `O=c1c2ccccc2[se]n1-c1ccccc1` [EBSELEN], for which the outcome in series [1] and in [2] was Active.
What is called IC50 is the concentration at which inhibition is half-maximal. Turning to `N#C[Se]c1ccc(NC(=O)/C=C\C(=O)O)cc1`, the “diameter of the inhibition zone (DIZ)” value was found to be 16 mm in the series with Staphylococcus aureus [3] and 27 mm in the series with Candida albicans. In addition, the outcome in [2] was Active. Besides, the IC50 in the series with HepG2 (setting [8]) is 5 µM. The Activity_index in the series with Staphylococcus aureus [4] came out at 73%. In addition, the OD in series [5] is reported as 0.051.
Regarding `O=C1C=CC(=O)N1c1ccc([Se][Se]c2ccc(N3C(=O)C=CC3=O)cc2)cc1`, the outcome in [1] and in [2] was Active. The IC50 in the series with HepG2 (setting [8]) amounted to 13 µM. Moreover, the “diameter of the inhibition zone (DIZ)” value in the series with Escherichia coli [6] was 7 mm. The OD in series [5] is 0.055. The Activity_index in the series with Escherichia coli [7] turned out to be 29%.
For the compound `CC1(C)S[C@@H]2[C@H](NC(=O)[C@H](N)c3ccccc3)C(=O)N2[C@H]1C(=O)O` [AMPICILLIN], the figures for the “diameter of the inhibition zone (DIZ)” value in the series on Staphylococcus aureus [3] and with Escherichia coli [6] were 22 mm and 24 mm, respectively.
For `N#C[Se]c1ccc(NC(=O)CCC(=O)O)cc1`, the “diameter of the inhibition zone (DIZ)” value in the series on Staphylococcus aureus [3] is on record as 15 mm. For the same compound, the result in [2] was Active. The IC50 result with HepG2 (hepg2) was “Not Active”. Besides, the Activity_index in the series with Staphylococcus aureus [4] amounted to 68%. Moreover, the OD in series [5] worked out at 0.053.
As to `N#C[Se]c1ccc(N2C(=O)CCCC2=O)cc1`, the Activity entry in series [1] is recorded as “Active”; in series [2], “Not Active”. Also, the IC50 in the series with HepG2 (setting [8]) was found to be 47 µM. Besides, in series [5], the OD amounted to 0.078.
`O=C(O)CCCC(=O)Nc1ccc([Se][Se]c2ccc(NC(=O)CCCC(=O)O)cc2)cc1`: the “diameter of the inhibition zone (DIZ)” value in the series with Staphylococcus aureus [3] is on record as 20 mm; in the series on Candida albicans it was 16 mm. Further, the outcome in series [1] and in series [2] was Active. In addition, the IC50 in the series with HepG2 (setting [8]) was 67 µM. In addition, in the series with Staphylococcus aureus [4], the Activity_index is 91%. Moreover, the OD in series [5] is on record as 0.083.
For the compound `Clc1ccccc1C(c1ccccc1)(c1ccccc1)n1ccnc1` [CLOTRIMAZOLE], the “diameter of the inhibition zone (DIZ)” value in the series on Candida albicans is 28 mm.
Turning to `O=C1CCC(=O)N1c1ccc([Se][Se]c2ccc(N3C(=O)CCC3=O)cc2)cc1`, the “diameter of the inhibition zone (DIZ)” value in the series with Staphylococcus aureus [3] was found to be 14 mm. Moreover, the Activity result in series [1] is reported as “Active”; in series [2], “Not Active”. In the series on HepG2 (setting [8]), the IC50 worked out at 14 µM. The Activity_index with Staphylococcus aureus [4] is reported as 64%. The OD in [5] was 0.074.
Regarding `N#C[Se]c1ccc(N2C(=O)CCC2=O)cc1`, the “diameter of the inhibition zone (DIZ)” value with Staphylococcus aureus [3] amounted to 21 mm; with Candida albicans it was 28 mm. The Activity result in series [2] is “Not Active”. In the series on HepG2 (hepg2), the IC50 result is listed as “Not Active”. Also, in the series with Staphylococcus aureus [4], the Activity_index stood at 95%. The OD in [5] is 0.065.
Regarding `N#C[Se]c1ccc(NC(=O)CCCC(=O)O)cc1`, the “diameter of the inhibition zone (DIZ)” value with Staphylococcus aureus [3] stood at 20 mm. Also, the values for the Activity entry in series [1] and in series [2] were “Active” and “Not Active”, respectively. In the series on HepG2 (setting [8]), the IC50 stood at 7 µM. The Activity_index in the series on Staphylococcus aureus [4] stood at 91%. Further, in series [5], the OD is recorded as 0.068.
Turning to `O=c1c2ccccc2[se]n1-c1ccc([Se][Se]c2ccc(-n3[se]c4ccccc4c3=O)cc2)cc1`, the Activity entry in series [1] is given as “Not Active”; in [2], “Active”. In addition, the IC50 in the series with HepG2 (setting [8]) was 40 µM. Also, the OD in series [5] came out at 0.06.
`O=C1O[C@H]([C@@H](O)CO)C(O)=C1O` [ASCORBIC ACID]: the OD in series [5] came to 0.062.
Take `O=C(O)CCC(=O)Nc1ccc([Se][Se]c2ccc(NC(=O)CCC(=O)O)cc2)cc1`: the “diameter of the inhibition zone (DIZ)” value in the series on Staphylococcus aureus [3] was found to be 20 mm; with Candida albicans it was 19 mm. The result in [1] and in series [2] was Active. In the series on HepG2 (hepg2), the IC50 entry was “Not Active”. Further, the Activity_index in the series on Staphylococcus aureus [4] stood at 91%. For the same compound, the OD in [5] was 0.088.
Regarding `N#C[Se]c1ccc(-n2[se]c3ccccc3c2=O)cc1`, the Activity result is “Not Active” in series [1] and “Active” in series [2]. Besides, in the series on HepG2 (setting [8]), the IC50 was 64 µM. In addition, in [5], the OD worked out at 0.09.
Turning to `O=c1[nH]cc(F)c(=O)[nH]1` [FLUOROURACIL], the IC50 in the series with HepG2 (setting [8]) was 8 µM.
With `O=C(O)/C=C\C(=O)Nc1ccc([Se][Se]c2ccc(NC(=O)/C=C\C(=O)O)cc2)cc1`, the “diameter of the inhibition zone (DIZ)” value with Staphylococcus aureus [3] came out at 21 mm. In addition, the result in [1] and in series [2] was Active. Further, in the series on HepG2 (setting [8]), the IC50 came to 3 µM. Also, the Activity_index with Staphylococcus aureus [4] came out at 95%. In [5], the OD is 0.089.
For the compound `CC(C)C(C(=O)NC(C)(C)C)N(CCc1c[nH]c2ccccc12)C(=O)c1ccccc1[Se][Se]c1ccccc1C(=O)N(CCc1c[nH]c2ccccc12)C(C(=O)NC(C)(C)C)C(C)C` (stereo not drawn), the Activity result in [1] was “Active”; in series [2] it was “Not Active”. Also, the half-maximal inhibitory concentration (IC50) with HepG2 (setting [8]) was determined as 45 µM. Besides, in [5], the OD was 0.07.
As to `Cc1ccc(C(C(=O)NC(C)(C)C)N(CCc2c[nH]c3ccccc23)C(=O)c2ccccc2[Se][Se]c2ccccc2C(=O)N(CCc2c[nH]c3ccccc23)C(C(=O)NC(C)(C)C)c2ccc(C)cc2)cc1` (stereo not drawn), the “diameter of the inhibition zone (DIZ)” value with Staphylococcus aureus [3] is given as 12 mm. For the same compound, the Activity entry in series [1] is reported as “Active”; in [2] it was “Not Active”. Besides, the IC50 entry in the series with HepG2 (hepg2) is “Not Active”. In the series with Staphylococcus aureus [4], the Activity_index is 55%. In [5], the OD came out at 0.073.
Take `CC(C)C(C(=O)NC(C)(C)C)N(Cc1ccccc1)C(=O)c1ccccc1[Se][Se]c1ccccc1C(=O)N(Cc1ccccc1)C(C(=O)NC(C)(C)C)C(C)C` (stereo not drawn): the Activity result is “Active” in series [1] and “Not Active” in series [2]. The IC50 result with HepG2 (hepg2) is given as “Not Active”. Further, in series [5], the OD was found to be 0.073.
In the case of `O=C1CCCC(=O)N1c1ccc([Se][Se]c2ccc(N3C(=O)CCCC3=O)cc2)cc1`, the “diameter of the inhibition zone (DIZ)” value in the series on Staphylococcus aureus [3] amounted to 21 mm. Moreover, the Activity result in series [1] is given as “Active”; in series [2], “Not Active”. In the series on HepG2 (setting [8]), the IC50 came out at 35 µM. Besides, the Activity_index with Staphylococcus aureus [4] came to 90%. The OD in series [5] was determined as 0.09.
Regarding `N#C[Se]c1ccc(N2C(=O)C=CC2=O)cc1`, the Activity entry in [1] is reported as “Active”; in series [2] it was “Not Active”. Also, in the series on HepG2 (setting [8]), the IC50 turned out to be 0.6 µM. Further, the OD in series [5] stood at 0.082.
